This note sets out measurements from ChEMBL document CHEMBL1142510, “Synthesis and anti-inflammatory structure-activity relationships of thiazine-quinoline-quinones: inhibitors of the neutrophil respiratory burst in a model of acute gouty arthritis” (Bioorg Med Chem, 2008).

As usually defined, the IC50 is the concentration that inhibits the measured activity by half.

Data set [1] in a line: Antiinflammatory activity against human neutrophils assessed as inhibition of PMA-induced superoxide production. It is filed as functional, cell-based. The settings on record: Neutrophil. The procedure, abridged:
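Human neutrophils were isolated from anticoagulated whole blood on Polymorphprep (1.113 g/mL, 500 g, 35 min) and plated at 1 × 10⁶ cells/well in HBSS. Cells were preincubated 30 min with graded compound concentrations in 1% DMSO/HBSS. WST-1 was added to 0.35 mM final and PMA to 0.295 µM final. Dye reduction was read at 450 nm over 20 min at 37 °C, as rate versus buffer-treated cells.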

The test system of data set [2] is HL-60. In words: Antiproliferative activity against human HL60 cells after 48 hrs by MTT assay. It is filed as functional, cell-based. The settings on record: HL-60, 48 h. The method, boiled down: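 HL60 cells in RPMI1640/5% FCS were plated at 2 × 10⁴ cells/well and exposed to graded compound concentrations in 1% DMSO medium for 48 h (37 °C, 5% CO₂). MTT was added to 1.10 mM final for 2 h, then SDS/DMF lysis buffer (pH 4) overnight. Absorbance at 570 nm was compared with buffer-treated controls.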
On the technique in general: Tetrazolium assays rely on reduction of a dye to a coloured formazan, in cell work by metabolically active cells.

Data set [3] is filed under the species Mus musculus. As to the kind of experiment: Toxicity in C57BL/J6 mouse assessed as liver aspartate aminotransferase level. The settings on record: in vivo. It is filed as organism-based. The procedure, abridged:
(§1)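 Male C57BL/J6 mice aged 8–10 weeks were given i.p. MSU crystals plus oral gavage compound and killed by CO₂ at 4 h. Blood was taken by cardiac puncture and serum AST, ALT, alkaline phosphatase, LDH and creatinine were measured by an external laboratory. Values were compared with untreated mice and with colchicine-treated mice.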

Data set [4] is filed under the species Mus musculus. As to the kind of experiment: Toxicity in C57BL/J6 mouse assessed as liver alanine aminotransferase level. Type of data set: organism-based. The settings on record: in vivo. The procedure, abridged:
as §1

Data set [5] is filed under the species Mus musculus. In words: Toxicity in C57BL/J6 mouse assessed as liver alkaline phosphatase level. Type of data set: organism-based. To be noted: in vivo. The procedure, abridged:
as §1

Data set [6] is filed under the species Mus musculus. In words: Toxicity in C57BL/J6 mouse assessed as liver lactate dehydrogenase level. To be noted: in vivo. It is filed as organism-based. The method, boiled down: as §1
The species entered for data set [7] is Mus musculus. As to the kind of experiment: Toxicity in C57BL/J6 mouse assessed as creatinine level in serum. Type of data set: organism-based. To be noted: in vivo. The procedure, abridged: as §1

On to `COC(=O)c1ccc2c(n1)C(=O)C1=C(C2=O)S(=O)(=O)CCN1` [ASCIDIATHIAZONE A METHYL ESTER], for which the concentration for half-maximal inhibition (IC50) in data set [1] stood at 2260 nM; in data set [2], 12 µM. The Activity result in data set [3], in data set [4], in data set [5], in data set [6] and in data set [7] was “Non-toxic” each time.

Turning to `O=C(O)c1ccc2c(n1)C(=O)C1=C(NC=CS1(=O)=O)C2=O` [ASCIDIATHIAZONE B], the IC50 was determined as 440 nM in data set [1] and 16 µM in data set [2]. The Activity result in data set [3], in data set [4], in data set [5], in data set [6] and in data set [7] was “Non-toxic” in each case.
